Results: ChEMBL document CHEMBL3877244, “Synthesis and biological evaluation of new aryl-alkyl(alkenyl)-4-benzylpiperidines, novel Sigma Receptor (SR) modulators, as potential anticancer-agents” (Eur J Med Chem, 2016)
The source made the active and inactive calls. The rule behind the calls is not given here.

How the values were obtained:
[1] = Induction of apoptosis in human Paca3 cells assessed as necrotic cells in absence of 10% fetal calf serum at 10 uM after 24 hrs by annexin V-FITC/propidium iodide staining-based flow cytometry (reference value: 0.8 +/- 0.6%); format: functional
[2] = Induction of apoptosis in human Paca3 cells assessed as necrotic cells in presence of 10% fetal calf serum at 25 uM after 24 hrs by annexin V-FITC/propidium iodide staining-based flow cytometry (reference value: 0.6 +/- 0.4%); format: functional
[3] = Cytotoxicity against human Capan2 cells assessed as reduction in cell viability after 24 hrs in absence of 10% fetal calf serum by MTS assay; format: functional, cell-based; details: Capan-2, 24 h
Method in brief: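 Cells starved 24 h in low-glucose medium without FCS, then treated 24 h with compound in serum-free conditions. MTS read-out, OD 490 nm, expressed as percent of untreated control. IC50 read graphically from the dose-response plot. Three independent experiments in octuplicate.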

[4] = Cytotoxicity against human SUM159 cells assessed as reduction in cell viability after 24 hrs in presence of 10% fetal calf serum by MTS assay; format: functional, cell-based; details: SUM-159-PT
Method in brief: (§1)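 Cells in exponential growth, 3×10^3 per well, in medium with 10% FCS. Capan-2, PaCa3, MDA-MB 231, SUM 159 and PC3 were grown in DMEM/Ham's F12 with glutamine 2 mM and insulin 10 µg/ml. U87 was grown in EMEM and LNCaP in RPMI, each with glutamine. Compound 0.1–100 µM, continuous exposure (24 h; 48 h for the 48 h lines). MTS, OD 490 nm. IC50 read graphically. Three independent experiments in octuplicate.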

[5] = Induction of apoptosis in human Paca3 cells assessed as early apoptotic cells in presence of 10% fetal calf serum at 25 uM after 24 hrs by annexin V-FITC/propidium iodide staining-based flow cytometry (reference value: 5.6 +/- 0.3%); format: functional
[6] = Cytotoxicity against human Capan2 cells assessed as reduction in cell viability after 24 hrs in presence of 10% fetal calf serum by MTS assay; format: functional, cell-based; details: Capan-2, 24 h; method in brief: as §1
Paca3 = experiment: Induction of apoptosis in human Paca3 cells assessed as cleaved form of caspase 3 at 25 uM after 24 hrs in presence of 10% fetal calf serum by Western blot analysis; format: functional, cell-based
Method in brief: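 PaCa3 cells in 10% serum medium, exposed 24 h to 25 μM. Cleaved caspase 3 detected by western blot. Membranes blocked with T-TBS (0.1% Tween) and 5% non-fat milk, primary antibody overnight at 4 °C, then secondary antibody, chemiluminescent detection. Two independent experiments.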

[7] = Cytotoxicity against human Paca3 cells assessed as decrease in cell viability using complete medium after 24 hrs by MTS assay; format: functional, cell-based; details: Paca3, 24 h; method in brief: as §1
[8] = Cytotoxicity against human U87 cells assessed as reduction in cell viability after 24 hrs in presence of 10% fetal calf serum by MTS assay; format: functional, cell-based, U-87MG ATCC; details: U-87 MG; method in brief: as §1
[9] = Cytotoxicity against human Paca3 cells assessed as reduction in cell viability after 48 hrs in presence of 10% fetal calf serum by MTS assay; format: functional, cell-based; details: Paca3, 48 h; method in brief: as §1

In the case of C/C(=C\CN1CCC(Cc2ccccc2)CC1)c1ccc2ccccc2c1, the Activity [1] is reported as 0.3%, the Activity [2] is reported as 0.4% and the IC50 [3] is reported as 9.61 µM. The IC50 [4] was 58.3 µM, the Activity [5] was 43.1% and the IC50 [6] was 52.6 µM. For the same compound, the Activity (Paca3) was “Active”, the IC50 [7] was 49.8 µM and the IC50 [8] was 60.6 µM. For the same compound, the IC50 [9] was 28.7 µM.
